Results published in ChEMBL document CHEMBL1142189 (Antimicrob Agents Chemother, 2007).
Converted amounts (≈) assume the structure as drawn.

Key:
Type in all cases: functional, organism-based
[1] = tested on: Plasmodium falciparum; assay: Inhibition of Plasmodium falciparum AZ10011022 isolate in HRP2 ELISA
Summary of the method: (§1)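 Fresh pre-treatment clinical P. falciparum isolates, unfrozen, unwashed and not precultured, in duplicate at 1.5% hematocrit in RPMI 1640 with 0.5% Albumax and 25 mg/liter gentamicin. Plates carried predried twofold dilutions, single or in an 8x8 checkerboard. Incubation was 72 h at 37.5°C in 5% CO2/5% O2/90% N2, then two freeze-thaws. HRP2 sandwich ELISA read at 450 nm; IC50 from nonlinear regression.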

[2] = tested on: Plasmodium falciparum; assay: Inhibition of Plasmodium falciparum AZ10011003 isolate in HRP2 ELISA; summary of the method: as §1
[3] = tested on: Plasmodium falciparum; assay: Inhibition of Plasmodium falciparum AZ10011017 isolate in HRP2 ELISA
[4] = tested on: Plasmodium falciparum; assay: Inhibition of Plasmodium falciparum in HRP2 ELISA
Summary of the method: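 Fresh P. falciparum clinical isolates from untreated patients with confirmed monoinfection, unfrozen, unwashed, not precultured, no serum added; 1.5% hematocrit in complete RPMI 1640 with 0.5% Albumax and 25 mg/liter gentamicin, tested in duplicate. Twofold serial dilutions, seven concentrations plus drug-free control, on predried plates; 72 h at 37.5°C under 5% CO2/5% O2/90% N2. Plates freeze-thawed twice, HRP2 sandwich ELISA at 450 nm; IC50 by nonlinear regression.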

[5] = tested on: Plasmodium falciparum; assay: Inhibition of Plasmodium falciparum AZ10011008 isolate in HRP2 ELISA; summary of the method: as §1

Compound	IC50 [1] [µg/mL]	IC50 [2] [µg/mL]	IC50 [3] [µg/mL]	IC50 [4] [µg/mL]	IC90 [4] [µg/mL]	IC99 [4] [µg/mL]	IC50 [5] [µg/mL]
C[C@H]1[C@@H](O)O[C@@H]2O[C@@]3(C)CC[C@H]4[C@H](C)CC[C@@H]1[C@@]24OO3 [ARTENIMOL]	0.00038 (≈ 0.00134 µM)	0.00024 (≈ 0.000844 µM)	0.00027 (≈ 0.00095 µM)	0.00053 (≈ 0.00186 µM)	0.00143 (≈ 0.00503 µM)	0.00228	0.00091 (≈ 0.0032 µM)
CC[C@H]1OC(=O)[C@H](C)[C@@H](O[C@H]2C[C@@](C)(OC)[C@@H](O)[C@H](C)O2)[C@H](C)[C@@H](O[C@@H]2O[C@H](C)C[C@H](N(C)C)[C@H]2O)[C@](C)(O)C[C@@H](C)CN(C)[C@H](C)[C@@H](O)[C@]1(C)O [AZITHROMYCIN]	2.19 (≈ 2.92 µM)	2.44 (≈ 3.26 µM)	1.98 (≈ 2.64 µM)	2.57 (≈ 3.43 µM)	13.3 (≈ 17.8 µM)	23.9	5.34 (≈ 7.13 µM)
CCN(CC)CCCC(C)Nc1ccnc2cc(Cl)ccc12 (centres undefined) [CHLOROQUINE]	–	–	–	–	0.13 (≈ 0.405 µM)	0.172	–
OC(c1cc(C(F)(F)F)nc2c(C(F)(F)F)cccc12)C1CCCCN1 (centres undefined) [MEFLOQUINE]	–	–	–	–	0.031 (≈ 0.0819 µM)	0.0467	–
C=C[C@H]1CN2CC[C@H]1C[C@H]2[C@H](O)c1ccnc2ccc(OC)cc12 [QUININE]	0.116 (≈ 0.359 µM)	0.123 (≈ 0.38 µM)	–	0.0644 (≈ 0.198 µM)	0.173 (≈ 0.533 µM)	0.251	0.0828 (≈ 0.255 µM)
